Data published in ChEMBL document CHEMBL1153560, “In vitro activities of doripenem and six comparator drugs against 423 aerobic and anaerobic bacterial isolates from infected diabetic foot wounds” (2008).
Converted amounts (≈) assume the structure as drawn.

Legend:
Format in all cases: functional
[1] = test system: Corynebacterium amycolatum; test: Antibacterial activity against Corynebacterium amycolatum isolated from patient with diabetic foot infection assessed as percent resistant isolates after 48 hrs by broth microdilution method
Outline: (§1)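 Isolates subcultured on Trypticase soy blood agar. Broth microdilution in cation-adjusted Mueller-Hinton broth with lysed horse blood, using in-house twofold dilution trays stored at −70°C. Inoculum from overnight colonies at about 5 × 10^5 CFU/ml final. Read after 18 to 24 h at 37°C, up to 48 h for some Corynebacterium strains.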

[2] = test system: Corynebacterium jeikeium; test: Antibacterial activity against Corynebacterium jeikeium isolated from patient with diabetic foot infection assessed as percent resistant isolates after 48 hrs by broth microdilution method; outline: as §1
[3] = test system: Staphylococcus aureus; test: Antibacterial activity against methicillin-resistant Staphylococcus aureus isolated from patient with diabetic foot infection assessed as percent resistant isolates after 18 to 24 hrs by broth microdilution method
Outline: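 Isolates grown on Trypticase soy blood agar, then tested by broth microdilution in unsupplemented cation-adjusted Mueller-Hinton broth. In-house trays held serial twofold drug dilutions and were stored at −70°C. Overnight colonies were suspended to a final inoculum near 5 × 10^5 CFU/ml, and trays read after 18–24 h at 37°C. QC strains: S. aureus ATCC 29213, E. coli ATCC 25922.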

[4] = test system: Parabacteroides distasonis; test: Antibacterial activity against Parabacteroides distasonis isolated from patient with diabetic foot infection assessed as percent resistant isolates after 44 to 48 hrs by agar dilution method
Outline: (§2)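 Agar dilution per CLSI M11-A7. Twofold drug dilutions made on the test day and added to molten agar. Replicator-applied inoculum of 10^5 CFU/spot. Drug-free control plates inoculated before and after each drug set. Incubation at 37°C for 44 to 48 h, anaerobic chamber. MIC taken as the lowest concentration giving no growth or a marked change in growth versus controls.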

[5] = test system: Staphylococcus haemolyticus; test: Antibacterial activity against Staphylococcus haemolyticus isolated from patient with diabetic foot infection after 18 to 24 hrs by broth microdilution method
[6] = test system: Parvimonas micra; test: Antibacterial activity against Peptostreptococcus micros isolated from patient with diabetic foot infection assessed as percent resistant isolates after 44 to 48 hrs by agar dilution method; outline: as §2
[7] = test system: Bacteroides stercoris; test: Antibacterial activity against Bacteroides stercoris isolated from patient with diabetic foot infection after 44 to 48 hrs by agar dilution method
Outline: (§3)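 CLSI M11-A7 agar dilution: serial twofold drug dilutions made on the test day and added to molten agar. Spots of 10^5 CFU were applied by replicator, with drug-free control plates inoculated before and after each set. Incubation was 44 to 48 h at 37°C in an anaerobic chamber. MIC was the lowest concentration giving no growth or a marked change in growth versus controls.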

[8] = test system: Bacteroides uniformis; test: Antibacterial activity against Bacteroides uniformis isolated from patient with diabetic foot infection assessed as percent resistant isolates after 44 to 48 hrs by agar dilution method; outline: as §2
[9] = test system: Corynebacterium aurimucosum; test: Antibacterial activity against Corynebacterium aurimucosum isolated from patient with diabetic foot infection after 48 hrs by broth microdilution method
Outline: (§4)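 Isolates were subcultured on Trypticase soy blood agar. Broth microdilution used cation-adjusted Mueller-Hinton broth with lysed horse blood, in-house trays of twofold drug dilutions stored at −70°C. Colonies from overnight growth gave a final inoculum of about 5 × 10^5 CFU/ml. Trays were read after 18 to 24 h at 37°C, up to 48 h for some strains.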

[10] = test system: Cutibacterium acnes; test: Antibacterial activity against Propionibacterium acnes isolated from patient with diabetic foot infection assessed as percent resistant isolates after 44 to 48 hrs by agar dilution method; outline: as §2
[11] = test system: Anaerococcus tetradius; test: Antibacterial activity against Anaerococcus tetradius isolated from patient with diabetic foot infection after 44 to 48 hrs by agar dilution method; outline: as §3
[12] = test system: Streptococcus pyogenes; test: Antibacterial activity against Streptococcus pyogenes isolated from patient with diabetic foot infection after 18 to 24 hrs by broth microdilution method
Outline: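 Streptococcal isolates were subcultured on Trypticase soy blood agar. Broth microdilution used cation-adjusted Mueller-Hinton broth with lysed horse blood, in in-house trays of serial twofold drug dilutions stored at −70°C. Overnight colonies were suspended to a final inoculum of approximately 5 × 10^5 CFU/ml. MIC was read after 18 to 24 h incubation at 37°C.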

[13] = test system: Clostridium perfringens; test: Antibacterial activity against Clostridium perfringens isolated from patient with diabetic foot infection after 44 to 48 hrs by agar dilution method; outline: as §2
[14] = test system: Corynebacterium simulans; test: Antibacterial activity against Corynebacterium simulans isolated from patient with diabetic foot infection after 48 hrs by broth microdilution method; outline: as §4
[15] = test system: Porphyromonas somerae; test: Antibacterial activity against Porphyromonas somerae isolated from patient with diabetic foot infection after 44 to 48 hrs by agar dilution method; outline: as §3
[16] = test system: Peptostreptococcus anaerobius; test: Antibacterial activity against Peptostreptococcus anaerobius isolated from patient with diabetic foot infection assessed as percent resistant isolates after 44 to 48 hrs by agar dilution method; outline: as §2
[17] = test system: Clostridium cadaveris; test: Antibacterial activity against Clostridium cadaveris isolated from patient with diabetic foot infection assessed as percent resistant isolates after 44 to 48 hrs by agar dilution method; outline: as §2
[18] = test system: Corynebacterium simulans; test: Antibacterial activity against Corynebacterium simulans isolated from patient with diabetic foot infection assessed as percent resistant isolates after 48 hrs by broth microdilution method; outline: as §1
[19] = test system: Anaerococcus tetradius; test: Antibacterial activity against Anaerococcus tetradius isolated from patient with diabetic foot infection assessed as percent resistant isolates after 44 to 48 hrs by agar dilution method; outline: as §2
[20] = test system: Anaerocolumna aminovalerica; test: Antibacterial activity against Clostridium aminovalericum isolated from patient with diabetic foot infection after 44 to 48 hrs by agar dilution method; outline: as §3
[21] = test system: Staphylococcus epidermidis; test: Antibacterial activity against Staphylococcus epidermidis isolated from patient with diabetic foot infection assessed as percent resistant isolates after 18 to 24 hrs by broth microdilution method
Outline: (§5)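 Aerobes subcultured on Trypticase soy blood agar, then broth microdilution in cation-adjusted Mueller-Hinton broth. Trays prepared in-house with twofold dilutions and stored at −70°C. Overnight colonies suspended to about 5 × 10^5 CFU/ml final. Read after 18 to 24 h at 37°C. QC strains included S. aureus ATCC 29213 and E. coli ATCC 25922.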

[22] = test system: Bacteroides uniformis; test: Antibacterial activity against Bacteroides uniformis isolated from patient with diabetic foot infection after 44 to 48 hrs by agar dilution method; outline: as §3
[23] = test system: Anaerococcus prevotii; test: Antibacterial activity against Anaerococcus prevotii isolated from patient with diabetic foot infection assessed as percent resistant isolates after 44 to 48 hrs by agar dilution method; outline: as §2
[24] = test system: Parabacteroides merdae; test: Antibacterial activity against Parabacteroides merdae isolated from patient with diabetic foot infection after 44 to 48 hrs by agar dilution method; outline: as §3
[25] = test system: Anaerocolumna aminovalerica; test: Antibacterial activity against Clostridium aminovalericum isolated from patient with diabetic foot infection assessed as percent resistant isolates after 44 to 48 hrs by agar dilution method; outline: as §2
[26] = test system: Klebsiella aerogenes; test: Antibacterial activity against Enterobacter aerogenes isolated from patient with diabetic foot infection assessed as percent resistant isolates after 18 to 24 hrs by broth microdilution method; outline: as §5
[27] = test system: Providencia rettgeri; test: Antibacterial activity against Proteus rettgeri isolated from patient with diabetic foot infection assessed as percent resistant isolates after 18 to 24 hrs by broth microdilution method; outline: as §5

Row | SMILES | Activity [3] [%] | Activity [4] [%] | MIC50 [5] [µg/mL] | MIC90 [5] [µg/mL] | Activity [6] [%] | MIC50 [7] [µg/mL] | MIC90 [7] [µg/mL] | Activity [8] [%] | MIC50 [9] [µg/mL] | MIC90 [9] [µg/mL] | Activity [10] [%] | MIC50 [11] [µg/mL] | MIC90 [11] [µg/mL] | MIC50 [12] [µg/mL] | MIC90 [12] [µg/mL] | MIC50 [13] [µg/mL] | MIC90 [13] [µg/mL] | MIC50 [14] [µg/mL] | MIC90 [14] [µg/mL] | MIC50 [15] [µg/mL] | also measured
1 | CCC[C@@H]1C[C@@H](C(=O)N[C@@H]([C@H]2O[C@H](SC)[C@H](O)[C@@H](O)[C@H]2O)[C@H](C)Cl)N(C)C1 [CLINDAMYCIN] | 39 | 20 | 0.125 (≈ 0.294 µM) | 8 (≈ 18.8 µM) | 0 | 2 (≈ 4.71 µM) | > 64 | 20 | > 64 | > 64 | 0 | 0.125 (≈ 0.294 µM) | 64 (≈ 151 µM) | 0.125 (≈ 0.294 µM) | > 64 | 1 (≈ 2.35 µM) | 1 (≈ 2.35 µM) | 2 (≈ 4.71 µM) | > 64 | ≤ 0.03 | Activity [1]: 100%; Activity [2]: 100%; MIC90 [15]: 64 µg/mL (≈ 151 µM); Activity [16]: 0%; Activity [17]: 23%; Activity [18]: 78%; Activity [19]: 18%; MIC50 [20]: 0.5 µg/mL (≈ 1.18 µM); MIC90 [20]: 16 µg/mL (≈ 37.6 µM); Activity [21]: 33%; MIC50 [22]: 2 µg/mL (≈ 4.71 µM); MIC90 [22]: > 64 µg/mL; Activity [23]: 18%; MIC50 [24]: 2 µg/mL (≈ 4.71 µM); MIC90 [24]: > 64 µg/mL; Activity [25]: 23%
2 | C[C@@H](O)[C@H]1C(=O)N2C(C(=O)O)=C(S[C@@H]3CN[C@H](CNS(N)(=O)=O)C3)[C@H](C)[C@H]12 [DORIPENEM] | 100 | 0 | 0.5 (≈ 1.19 µM) | 16 (≈ 38 µM) | 0 | 0.25 (≈ 0.595 µM) | 1 (≈ 2.38 µM) | 0 | 1 (≈ 2.38 µM) | 8 (≈ 19 µM) | 0 | ≤ 0.015 | 0.06 (≈ 0.143 µM) | ≤ 0.015 | ≤ 0.015 | ≤ 0.015 | 0.03 (≈ 0.0713 µM) | 0.125 (≈ 0.297 µM) | 0.25 (≈ 0.595 µM) | ≤ 0.015 | MIC90 [15]: 0.03 µg/mL (≈ 0.0713 µM); Activity [16]: 0%; Activity [17]: 0%; Activity [19]: 0%; MIC50 [20]: 0.06 µg/mL (≈ 0.143 µM); MIC90 [20]: 1 µg/mL (≈ 2.38 µM); Activity [21]: 67%; MIC50 [22]: 0.25 µg/mL (≈ 0.595 µM); MIC90 [22]: 1 µg/mL (≈ 2.38 µM); Activity [23]: 0%; MIC50 [24]: 0.25 µg/mL (≈ 0.595 µM); MIC90 [24]: 1 µg/mL (≈ 2.38 µM); Activity [26]: 0%; Activity [27]: 0%; Activity [25]: 0%
3 | C[C@@H](O)[C@H]1C(=O)N2C(C(=O)O)=C(S[C@@H]3CN[C@H](C(=O)Nc4cccc(C(=O)O)c4)C3)[C@H](C)[C@H]12 [ERTAPENEM] | 100 | 0 | 4 (≈ 8.41 µM) | > 32 | 0 | 1 (≈ 2.1 µM) | 2 (≈ 4.21 µM) | 0 | 1 (≈ 2.1 µM) | 32 (≈ 67.3 µM) | 0 | 0.125 (≈ 0.263 µM) | 0.25 (≈ 0.526 µM) | ≤ 0.015 | ≤ 0.015 | 0.06 (≈ 0.126 µM) | 0.125 (≈ 0.263 µM) | 0.5 (≈ 1.05 µM) | 1 (≈ 2.1 µM) | ≤ 0.015 | MIC90 [15]: 0.06 µg/mL (≈ 0.126 µM); Activity [16]: 0%; Activity [17]: 0%; Activity [19]: 0%; MIC50 [20]: 0.25 µg/mL (≈ 0.526 µM); MIC90 [20]: 2 µg/mL (≈ 4.21 µM); Activity [21]: 67%; MIC50 [22]: 1 µg/mL (≈ 2.1 µM); MIC90 [22]: 2 µg/mL (≈ 4.21 µM); Activity [23]: 0%; MIC50 [24]: 1 µg/mL (≈ 2.1 µM); MIC90 [24]: 2 µg/mL (≈ 4.21 µM); Activity [26]: 0%; Activity [27]: 0%; Activity [25]: 0%
4 | C[C@@H](O)[C@H]1C(=O)N2C(C(=O)O)=C(SCCNC=N)C[C@H]12 [IMIPENEM ANHYDROUS] | 100 | 0 | 0.06 (≈ 0.2 µM) | 16 (≈ 53.4 µM) | 0 | 0.5 (≈ 1.67 µM) | 1 (≈ 3.34 µM) | 0 | 0.25 (≈ 0.835 µM) | 32 (≈ 107 µM) | 0 | ≤ 0.015 | 0.03 (≈ 0.1 µM) | ≤ 0.015 | ≤ 0.015 | 0.06 (≈ 0.2 µM) | 0.125 (≈ 0.418 µM) | 0.03 (≈ 0.1 µM) | 0.125 (≈ 0.418 µM) | < 0.015 | Activity [1]: 7%; Activity [2]: 30%; MIC90 [15]: ≤ 0.015 µg/mL; Activity [16]: 0%; Activity [17]: 0%; Activity [18]: 0%; Activity [19]: 0%; MIC50 [20]: 0.25 µg/mL (≈ 0.835 µM); MIC90 [20]: 2 µg/mL (≈ 6.68 µM); Activity [21]: 67%; MIC50 [22]: 0.5 µg/mL (≈ 1.67 µM); MIC90 [22]: 1 µg/mL (≈ 3.34 µM); Activity [23]: 0%; MIC50 [24]: 0.5 µg/mL (≈ 1.67 µM); MIC90 [24]: 1 µg/mL (≈ 3.34 µM); Activity [26]: 0%; Activity [27]: 0%; Activity [25]: 0%
